The source made the active and inactive calls.
Assays:
Heart [1] = test: Cardiotoxicity in Langendorff-perfused Sprague-Dawley rat heart assessed as time duration of cardiac cycle length at 1 uM by ECG analysis (reference value: 238.38 +/- 9.23 milliseconds); assay type: toxicity, tissue-based
Heart [2] = test: Cardiotoxicity in Langendorff-perfused Sprague-Dawley rat heart assessed as atrioventricular conduction time at 0.001 uM by ECG analysis (reference value: 45.62 +/- 4.49 milliseconds); assay type: toxicity, tissue-based
Heart [3] = test: Cardiotoxicity in Langendorff-perfused Sprague-Dawley rat heart assessed as intraventricular conduction time at 1 uM by ECG analysis (reference value: 14.26 +/- 0.71 milliseconds); assay type: toxicity, tissue-based, Cardiac ventricle
Heart [4] = test: Cardiotoxicity in Langendorff-perfused Sprague-Dawley rat heart assessed as corrected time duration of action potential at 0.01 uM by ECG analysis (reference value: 155.26 +/- 2.96 milliseconds); assay type: toxicity, tissue-based
Heart [5] = test: Cardiotoxicity in Langendorff-perfused Sprague-Dawley rat heart assessed as corrected time duration of action potential at 1 uM by ECG analysis (reference value: 155.26 +/- 2.96 milliseconds); assay type: toxicity, tissue-based
Mus musculus [6] = test: Toxicity in CD-1 mouse assessed as 2-AG level in pawskin at 0.3 mg/kg, ip by LC-MS analysis (reference value: 6.1 +/- 0.3 pmol/g); assay type: organism-based; conditions: in vivo
Outline: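 Male CD-1 mice received 0.3 mg/kg i.p. in 0.5% DMSO/saline, with formalin (1.25%, 30 µL) injected into the dorsal hind paw. Paw skin or spinal cord was taken at 5 min post-dose. Tissue was homogenized in CHCl3/MeOH/50 mM Tris-HCl (2:1:1) containing d5-2-AG, extracted with chloroform and analysed by LC-MS. n = 4; ANOVA with Bonferroni test.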

Monoglyceride lipase = molecular target: T1, Monoglyceride lipase (Rattus norvegicus, UniProt Q8R431); test: Inhibition of rat MAGL
T1 sequence (Q8R431 whole entry): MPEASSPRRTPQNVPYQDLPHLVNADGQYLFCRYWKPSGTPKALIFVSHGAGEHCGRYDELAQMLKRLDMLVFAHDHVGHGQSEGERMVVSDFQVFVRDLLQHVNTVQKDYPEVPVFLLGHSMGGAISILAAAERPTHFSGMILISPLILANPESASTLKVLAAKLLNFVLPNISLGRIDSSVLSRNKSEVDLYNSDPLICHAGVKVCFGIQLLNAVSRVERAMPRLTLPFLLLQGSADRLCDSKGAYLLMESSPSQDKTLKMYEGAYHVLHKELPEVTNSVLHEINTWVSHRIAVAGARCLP

Mus musculus [7] = test: Antinociceptive activity in ip dosed CD-1 mouse assessed as inhibition of formalin-induced pain response compound administered 10 mins before formalin injection measured during early phase; assay type: functional; conditions: CD-1, ip, read-out: MED
Outline: (§1)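 Male CD-1 mice, n = 6 per group, injected with formalin (1.25% in saline, 30 μL) into the dorsal hind paw. Inhibitor (0.1 or 0.3 mg/kg i.p. in 0.5% DMSO/saline) given 10 min before formalin. Where used, AM251 or AM630 (1 mg/kg i.p.) given 10 min before the inhibitor. Time spent lifting, licking, shaking or flinching the injected paw recorded every 5 min over 60 min.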

Salmonella typhimurium = test: Mutagenicity in Salmonella typhimurium TA100 assessed as increase in number of colonies up to >200 uM by Ames test in presence of S9 fraction; assay type: toxicity, organism-based; conditions: salmonella enterica subsp. enterica serovar typhimurium
[8] = Apparent permeability from luminal to abluminal side in human endothelial cells cocultured with pericytes at 100 uM after 20 to 60 mins by LC-UV analysis; assay type: ADME, cell-based, Endothelial cell
Outline: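 Human BBB model: endothelial cells derived from hematopoietic stem cells, cocultured 6 days with pericytes. Compound (100 µM in Ringer + Hepes) added luminally together with Lucifer yellow as an integrity marker. Incubated 20, 40 and 60 min at 37 °C; abluminal compound measured by LC-UV. Papp = J/(A·C0).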

Heart [9] = test: Cardiotoxicity in Langendorff-perfused Sprague-Dawley rat heart assessed as heart rate at 0.1 uM by ECG analysis (reference value: 252.78 +/- 9.28 bpm); assay type: toxicity, tissue-based
Mus musculus [10] = test: Reduction of IBA1 positive cells in white matter anterior fasciculus of experimental autoimmune encephalomyelitis C57BL/6J mouse spinal cord at 3 mg/kg, ip administered post CB1 antagonist/inverse agonist AM251 addition by immunofluorescence assay; assay type: functional, organism-based
Outline: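 MOG35-55-immunized female C57BL/6J mice were given 3 mg/kg i.p. daily. AM251 or AM630, each at 1 mg/kg, was given 10 min before each dose. Iba1 immunofluorescence with DAPI was done on spinal cord white matter (anterior fasciculus). Positive cells were counted per optic field. One-way ANOVA with Bonferroni test.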

Mus musculus [11] = test: Antinociceptive activity in CD-1 mouse assessed as inhibition of formalin-induced pain response at 0.1 to 0.3 mg/kg, ip dosed 10 mins before formalin injection measured during early phase; assay type: functional, organism-based; outline: as §1
Mus musculus [12] = test: Antinociceptive activity in CD-1 mouse assessed as inhibition of formalin-induced early phase pain response at 0.1 to 0.3 mg/kg, ip dosed 10 mins before formalin injection measured every 5 mins for 60 mins in presence of CB1 antagonist/inverse agonist AM251; assay type: functional, organism-based; outline: as §1
Mus musculus [13] = test: Antinociceptive activity in CD-1 mouse assessed as inhibition of formalin-induced early phase pain response at 0.1 to 0.3 mg/kg, ip dosed 10 mins before formalin injection measured every 5 mins for 60 mins in presence of CB2 antagonist/inverse agonist AM630; assay type: functional, organism-based; outline: as §1
Mus musculus [14] = test: Antinociceptive activity in CD-1 mouse assessed as inhibition of formalin-induced late phase pain response at 0.1 to 0.3 mg/kg, ip dosed 10 mins before formalin injection measured every 5 mins for 60 mins in presence of CB2 antagonist/inverse agonist AM630; assay type: functional, organism-based; outline: as §1
Mus musculus [15] = test: Analgesic activity in po dosed CD-1 mouse model of oxaliplatin-induced neuropathic pain assessed as reversal of lowering of threshold to cold stimuli administered on day 14 after oxaliplatin addition by cold plate test; assay type: functional, organism-based
[16] = molecular target: T2, Lysophosphatidylserine lipase ABHD12 (Rattus norvegicus) (UniProt Q6AYT7); test: Inhibition of ABHD12 in rat brain membranes up to 500 nM preincubated for 20 mins followed by fluorophosphonate-rhodamine addition measured after 30 mins by competitive affinity based proteomic profiling assay; assay type: cell membranes; conditions: Membrane
T2 sequence (whole entry): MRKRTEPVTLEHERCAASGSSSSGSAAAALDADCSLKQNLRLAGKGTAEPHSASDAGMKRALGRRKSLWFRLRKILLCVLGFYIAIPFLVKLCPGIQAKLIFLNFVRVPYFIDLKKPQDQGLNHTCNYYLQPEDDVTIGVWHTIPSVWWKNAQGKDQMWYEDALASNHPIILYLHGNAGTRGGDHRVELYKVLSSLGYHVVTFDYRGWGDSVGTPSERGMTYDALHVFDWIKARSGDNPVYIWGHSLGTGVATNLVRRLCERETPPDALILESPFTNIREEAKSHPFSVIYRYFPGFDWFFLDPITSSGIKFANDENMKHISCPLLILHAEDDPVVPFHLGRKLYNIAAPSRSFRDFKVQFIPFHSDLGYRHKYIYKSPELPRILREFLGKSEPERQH
Outline: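 Rat brain membranes (1 mg/mL) preincubated with 1–1000 nM inhibitor or DMSO for 20 min at 37 °C. FP-rhodamine then added and incubated a further 30 min at 37 °C. Samples run on SDS-PAGE and serine hydrolase bands quantified by in-gel fluorescence.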

With `O=C1[C@H](c2ccc(F)cc2)[C@@H](c2ccc3c(c2)OCO3)N1C1CCN(C(=O)n2cncn2)CC1` (racemic) [listing 1 of 2 here] the Time (Heart [1]) was 235.48 ms, the Time (Heart [2]) was 46.03 ms and the Time (Heart [3]) was 13.75 ms. It also gave a Time (Heart [4]) of 156.3 ms, a Time (Heart [5]) of 156.78 ms and an Activity (Mus musculus [6]) of 11 pmol/g. For the same molecule, the IC50 (Monoglyceride lipase) was 0.25 nM, the minimal effective dose (Mus musculus [7]) was 0.3 mg/kg and the Activity (Salmonella typhimurium) was “Non-toxic”. The Papp at 100 µM [8] was 47 ×10⁻⁶ cm/s and the Activity (Heart [9]) was 252.65 bpm.

In the case of `O=C1[C@H](c2ccc(F)cc2)[C@@H](c2ccc3c(c2)OCO3)N1C1CCN(C(=O)n2cncn2)CC1` (racemic) [listing 2 of 2 here], the Activity (Mus musculus [10]) is reported as “inactive”, the inhibition (Mus musculus [11]) is reported as “Active” and the inhibition (Mus musculus [12]) is reported as “inactive”. For the same molecule, the inhibition (Mus musculus [13]) was “inactive”, the inhibition (Mus musculus [14]) was “inactive” and the Activity (Mus musculus [15]) was “Dose-dependent effect”. For the same molecule, the inhibition [16] was “inactive”.

From ChEMBL document CHEMBL3785023, “Development and Pharmacological Characterization of Selective Blockers of 2-Arachidonoyl Glycerol Degradation with Efficacy in Rodent Models of Multiple Sclerosis and Pain” (J Med Chem, 2016)
